In ChEMBL document CHEMBL2417507, “Synthesis and bioevaluation of some new isoniazid derivatives” (Bioorg Med Chem, 2013):
Values after ≈ are worked out from the molar mass of the structure shown. Active and inactive are the calls of the source. No cut-off for these calls is given here.

What was measured:
[1] = tested on: Acinetobacter baumannii; experiment: Antibacterial activity against Acinetobacter baumannii 247 assessed as growth inhibition at 1 mg/mL after 24 hrs by agar-disk diffusion technique; type: functional, organism-based
How it was run: (§1)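 Agar-disk diffusion, adapted: plates seeded with 0.5 McFarland suspension prepared from 24 h cultures; 5 µL of a 1 mg/mL compound solution spotted onto the seeded solid medium; incubated 24 h at 37 °C. Stocks made in DMSO.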

[2] = tested on: Pseudomonas aeruginosa; experiment: Antibacterial activity against Pseudomonas aeruginosa ATCC 27853 assessed as growth inhibition at 1 mg/mL after 24 hrs by agar-disk diffusion technique; type: functional, organism-based; how it was run: as §1
[3] = tested on: Pseudomonas aeruginosa; experiment: Antibacterial activity against Pseudomonas aeruginosa 165 assessed as growth inhibition at 1 mg/mL after 24 hrs by agar-disk diffusion technique; type: functional, organism-based; how it was run: as §1
[4] = tested on: Acinetobacter baumannii; experiment: Antibacterial activity against Acinetobacter baumannii 136 assessed as growth inhibition at 1 mg/mL after 24 hrs by agar-disk diffusion technique; type: functional, organism-based; how it was run: as §1
[5] = tested on: Proteus mirabilis; experiment: Antibacterial activity against Proteus mirabilis 1751 assessed as growth inhibition at 1 mg/mL after 24 hrs by agar-disk diffusion technique; type: functional, organism-based; how it was run: as §1
[6] = tested on: HCT-8; experiment: Induction of apoptosis in human HCT8 cells assessed as necrotic cells at 50 ug/mL after 24 hrs by Annexin V-FITC and propidium iodide staining-based flow cytometric analysis (reference value: 7.73%); type: cell-based; settings: hct-8, 24 h
[7] = tested on: Acinetobacter baumannii; experiment: Antibacterial activity against Acinetobacter baumannii 125 assessed as growth inhibition at 1 mg/mL after 24 hrs by agar-disk diffusion technique; type: functional, organism-based; how it was run: as §1
[8] = tested on: HCT-8; experiment: Induction of apoptosis in human HCT8 cells assessed as late apoptotic cells at 50 ug/mL after 24 hrs by Annexin V-FITC and propidium iodide staining-based flow cytometric analysis (reference value: 2.97%); type: cell-based; settings: hct-8, 24 h
[9] = tested on: HCT-8; experiment: Cell cycle arrest in human HCT8 cells assessed as accumulation at G0/G1 phase at 50 ug/mL after 24 hrs by propidium iodide staining-based flow cytometric analysis (reference value: 46.43%); type: ADME; settings: hct-8, 24 h
[10] = tested on: Radical scavenging activity; experiment: Antioxidant activity assessed as DPPH radical scavenging activity at 0.1 mg/mL after 30 mins under dark conditions by spectrophotometric analysis relative to control; type: functional
How it was run: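 Compounds dissolved in methanol at 0.1 mg/mL; 0.2 mL mixed with 1.8 mL of 2 × 10^-4 M DPPH in methanol and kept in the dark 30 min. Absorbance read at 517 nm. The blank was DPPH plus methanol. TAC (%) = (Abs initial − Abs 30 min)/Abs initial × 100.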

[11] = tested on: Acinetobacter baumannii; experiment: Antibacterial activity against Acinetobacter baumannii 135 assessed as growth inhibition at 1 mg/mL after 24 hrs by agar-disk diffusion technique; type: functional, organism-based; how it was run: as §1
[12] = tested on: Klebsiella pneumoniae; experiment: Antibacterial activity against Klebsiella pneumoniae 1756 assessed as growth inhibition at 1 mg/mL after 24 hrs by agar-disk diffusion technique; type: functional, organism-based; how it was run: as §1
[13] = tested on: Escherichia coli; experiment: Antibacterial activity against Escherichia coli 1777 assessed as growth inhibition at 1 mg/mL after 24 hrs by agar-disk diffusion technique; type: functional, organism-based; how it was run: as §1
[14] = Induction of apoptosis in human HCT8 cells assessed as viable cells at 50 ug/mL after 24 hrs by Annexin V-FITC and propidium iodide staining-based flow cytometric analysis (reference value: 87.7%); type: cell-based, HCT-8; settings: read-out: Activity
[15] = tested on: HCT-8; experiment: Decrease in NAT1 gene expression in human HCT8 cells at 50 ug/mL after 24 hrs by RT-PCR analysis; type: ADME, cell-based; settings: hct-8, 24 h
[16] = tested on: Pseudomonas putida; experiment: Antibacterial activity against Pseudomonas putida 160 assessed as growth inhibition at 1 mg/mL after 24 hrs by agar-disk diffusion technique; type: functional, organism-based; how it was run: as §1
[17] = tested on: Morganella morganii; experiment: Antibacterial activity against Morganella morganii 2810 assessed as growth inhibition at 1 mg/mL after 24 hrs by agar-disk diffusion technique; type: functional, organism-based; how it was run: as §1
[18] = tested on: HCT-8; experiment: Decrease in NAT2 gene expression in human HCT8 cells at 50 ug/mL after 24 hrs by RT-PCR analysis; type: ADME, cell-based; settings: hct-8, 24 h
[19] = tested on: HCT-8; experiment: Cell cycle arrest in human HCT8 cells assessed as accumulation at G2/M phase at 50 ug/mL after 24 hrs by propidium iodide staining-based flow cytometric analysis (reference value: 13.83%); type: ADME; settings: hct-8, 24 h
[20] = tested on: HCT-8; experiment: Cell cycle arrest in human HCT8 cells assessed as accumulation at S phase at 50 ug/mL after 24 hrs by propidium iodide staining-based flow cytometric analysis (reference value: 39.43%); type: ADME; settings: hct-8, 24 h
[21] = tested on: Pseudomonas aeruginosa; experiment: Antibacterial activity against Pseudomonas aeruginosa 1144 assessed as growth inhibition at 1 mg/mL after 24 hrs by agar-disk diffusion technique; type: functional, organism-based; how it was run: as §1
[22] = tested on: HCT-8; experiment: Induction of apoptosis in human HCT8 cells assessed as early apoptotic cells at 50 ug/mL after 24 hrs by Annexin V-FITC and propidium iodide staining-based flow cytometric analysis (reference value: 1.57%); type: cell-based; settings: hct-8, 24 h
[23] = tested on: Mycobacterium tuberculosis; experiment: Antimycobacterial activity against Mycobacterium tuberculosis after 8 days by micro plate Alamar Blue assay; type: functional; settings: 192 h
How it was run: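 Clinical M. tuberculosis strain grown in Middlebrook 7H9 broth. Compounds were dissolved in DMSO and serially diluted twofold on the plate, final 25 to 0.012 µg/mL. Plates were sealed and held 8 days at 37 °C. Alamar Blue with 10% Tween 80 (1:1) was then added for another 24 h at 37 °C. MIC was the lowest concentration preventing the blue-to-pink change.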

[24] = tested on: Enterobacter cloacae; experiment: Antibacterial activity against Enterobacter cloacae 1845 assessed as growth inhibition at 1 mg/mL after 24 hrs by agar-disk diffusion technique; type: functional, organism-based; how it was run: as §1
[25] = tested on: Acinetobacter baumannii; experiment: Antibacterial activity against Acinetobacter baumannii 192 assessed as growth inhibition at 1 mg/mL after 24 hrs by agar-disk diffusion technique; type: functional, organism-based; how it was run: as §1
[26] = tested on: Citrobacter koseri; experiment: Antibacterial activity against Citrobacter koseri 1742 assessed as growth inhibition at 1 mg/mL after 24 hrs by agar-disk diffusion technique; type: functional, organism-based; how it was run: as §1
[27] = tested on: Enterococcus faecalis; experiment: Antibacterial activity against Enterococcus faecalis 2920 assessed as growth inhibition at 1 mg/mL after 24 hrs by agar-disk diffusion technique; type: functional, organism-based; how it was run: as §1

Row | Compound | growth inhibition (GI) [1] | growth inhibition (GI) [2] | growth inhibition (GI) [3] | growth inhibition (GI) [4] | growth inhibition (GI) [5] | Activity [6] [%] | growth inhibition (GI) [7] | Activity [8] [%] | Activity [9] [%] | TAC [10] [%] | growth inhibition (GI) [11] | growth inhibition (GI) [12] | viability at 24 h, 50 ug/mL [14] [%] | Activity [15] | growth inhibition (GI) [16] | Activity [18] | Activity [19] [%] | Activity [20] [%] | growth inhibition (GI) [21] | Activity [22] [%] | further results
1 | COc1ccc(/C=C/C(N)=S)cc1 | inactive | inactive | inactive | Active | inactive | 20.3 | inactive | 12.9 | 54.61 | 60 | Active | inactive | 63.8 | Toxic | Active | Toxic | 23.56 | 23.26 | Active | 3.09 | growth inhibition (GI) [13]: Active; growth inhibition (GI) [17]: inactive
2 | COc1ccc(/C=C/C(N)(S)NNC(=O)c2ccncc2)cc1 (centres undefined) |  |  | Active | Active | inactive | 18.2 |  | 9.83 | 48.85 | 14 | Active |  | 70.7 | Toxic | Active | Toxic | 13.78 | 37.52 | Active | 1.29 | MIC [23]: 1.56 µg/mL (≈ 4.73 µM); growth inhibition (GI) [24]: Active
3 | Cc1ccc(/C=C/C(N)=S)cc1 | inactive | inactive | inactive | Active | inactive | 18.4 | inactive | 14.7 | 24.16 | 25.7 | Active | inactive | 59.8 | Toxic | Active | Toxic | 47.84 | 26.63 | Active | 7.11 | growth inhibition (GI) [17]: inactive
4 | CCOc1ccc(/C=C/C(N)=S)cc1 | inactive | Active |  | Active | Active | 14.8 | inactive | 13.6 | 61.33 | 37.9 | Active | inactive | 70.1 |  | Active | Toxic | 15.41 | 22.57 | Active | 1.56 | growth inhibition (GI) [24]: Active; growth inhibition (GI) [25]: Active; growth inhibition (GI) [26]: Active; growth inhibition (GI) [27]: Active; growth inhibition (GI) [17]: Active
